Here are results for 24 compounds from ChEMBL document CHEMBL3994612, “Novel 4-(4-substituted amidobenzyl)furan-2(5H)-one derivatives as topoisomerase I inhibitors” (Eur J Med Chem, 2017).

The target in assay [1] is T1, DNA topoisomerase 1 (Homo sapiens) (UniProt P11387).
T1 sequence (whole entry): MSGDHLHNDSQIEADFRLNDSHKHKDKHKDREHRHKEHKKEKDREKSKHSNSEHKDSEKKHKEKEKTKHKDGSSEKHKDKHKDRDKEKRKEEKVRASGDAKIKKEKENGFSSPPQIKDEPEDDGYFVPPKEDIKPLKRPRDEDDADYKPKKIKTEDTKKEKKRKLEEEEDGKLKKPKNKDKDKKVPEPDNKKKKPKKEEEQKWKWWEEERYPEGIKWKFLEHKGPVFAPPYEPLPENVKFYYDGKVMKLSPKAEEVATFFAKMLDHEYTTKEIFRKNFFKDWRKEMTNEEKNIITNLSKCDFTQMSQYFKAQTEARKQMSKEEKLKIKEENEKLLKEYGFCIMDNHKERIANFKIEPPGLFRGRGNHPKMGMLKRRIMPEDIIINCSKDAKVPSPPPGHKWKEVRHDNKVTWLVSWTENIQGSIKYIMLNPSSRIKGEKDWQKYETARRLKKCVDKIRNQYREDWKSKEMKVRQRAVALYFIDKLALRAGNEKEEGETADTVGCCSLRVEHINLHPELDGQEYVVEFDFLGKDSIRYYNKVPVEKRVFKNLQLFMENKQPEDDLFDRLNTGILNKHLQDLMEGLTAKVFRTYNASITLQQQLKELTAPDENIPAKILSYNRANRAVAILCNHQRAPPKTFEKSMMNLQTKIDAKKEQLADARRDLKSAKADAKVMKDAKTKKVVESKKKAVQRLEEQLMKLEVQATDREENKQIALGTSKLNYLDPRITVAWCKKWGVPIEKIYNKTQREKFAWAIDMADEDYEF
Put plainly: Inhibition of recombinant human topoisomerase-1 assessed as DNA insertion by measuring drug-DNA-enzyme ternary complex formation up to 100 uM using supercoiled pBR322 DNA substrate after 30 mins by ethidium bromide staining based agarose gel electrophoresis. The procedure, abridged: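 Supercoiled pBR322 DNA (0.1 µg) in Topo I buffer (50 mM Tris-HCl pH 7.5, 10 mM MgCl2, 50 mM KCl, 0.1 mM EDTA, 0.5 mM DTT, BSA) pre-incubated with compound 10 min at 25 °C. Excess Topo I (4 units) then added, 30 min at 37 °C. Read-out: 1% agarose/TAE electrophoresis, EB staining, UV imaging. Ethidium bromide positive control; camptothecin negative control.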

In another assay the test system is MCF7. Description: Cytotoxicity against human MCF7 cells assessed as reduction in cell viability after 48 hrs by MTT assay. It is filed as functional, cell-based. The following applies: MCF7, 48 h. The procedure, abridged: (§1)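 MCF-7, HeLa and A549 cells seeded at 3.5 × 10^3 per well in medium with 10% FBS and left overnight. Medium then replaced with fresh medium holding a range of compound concentrations for 48 h. MTT (5 mg/mL) added, 4 h at 37 °C. Formazan dissolved in DMSO, absorbance read at 570 nm. Triplicate wells per dose; IC50 derived.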
In general terms: Tetrazolium dyes change colour on reduction, which living cells bring about.

Another assay relates to HeLa. Description: Cytotoxicity against human HeLa cells assessed as reduction in cell viability after 48 hrs by MTT assay. It is filed as functional, cell-based. An outline of the steps:
as §1

The target in assay [2] is T1, DNA topoisomerase 1 (Homo sapiens). Description: Inhibition of recombinant human topoisomerase-1 assessed as reduction in relaxation of supercoiled pBR322 DNA substrate at 100 uM after 30 mins by ethidium bromide staining based agarose gel electrophoresis relative to control. The procedure, abridged:
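pBR322 DNA (0.1 µg) and recombinant human Topo I (0.2 units) incubated ± compound 30 min at 37 °C in supplier's Topo I buffer; compounds from DMSO stocks. Stopped with bromophenol blue/xylene cyanol/glycerol dye. Read-out: 1% agarose in 1× TAE, 100 V for 30 min, EB stain (0.5 µg/mL). Percent inhibition from gray-scale band analysis; camptothecin positive control.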

The subject of the next assay is A549. Description: Cytotoxicity against human A549 cells assessed as reduction in cell viability after 48 hrs by MTT assay. Format: functional, cell-based. The following applies: A549, 48 h. An outline of the steps:
as §1

Assay [3] concerns the target T1, DNA topoisomerase 1 (Homo sapiens). Description: Inhibition of recombinant human topoisomerase-1 assessed as DNA insertion by measuring drug-DNA-enzyme ternary complex formation up to 25 uM using supercoiled pBR322 DNA substrate after 30 mins by ethidium bromide staining based agarose gel electrophoresis. An outline of the steps: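 Supercoiled pBR322 DNA (0.1 µg) preincubated with compound 10 min at 25 °C, then excess Topo I (4 units) added, 30 min at 37 °C in 20 µL Tris-HCl pH 7.5 buffer with MgCl2, KCl, EDTA, DTT, BSA. Run on 1% agarose in TAE 40 min, EB post-stained, UV-imaged. Unwinding read as supercoiled retained versus relaxed.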

Assay [4] shares this target. Description: Inhibition of recombinant human topoisomerase-1 assessed as interference in DNA binding to enzyme by measuring reduction in enzyme-DNA complex using supercoiled pBR322 DNA substrate preincubated for 20 mins followed by substrate addition measured after 3 mins by electrophoretic mobility shift assay. On the technique in general: In EMSA bound probe runs differently from free probe, usually more slowly.

For assay [5] the target is unchanged. Description: Poison activity at recombinant human topoisomerase-1 assessed as stabilization of DNA-enzyme cleavage complex by measuring increase in linear DNA using supercoiled pBR322 DNA substrate after 30 mins by ethidium bromide staining based agarose gel electrophoresis.

The term inhibition denotes the change of the read-out against control, counted positive when it falls. One may read the IC50 as the point on the concentration scale where inhibition reaches its midpoint.

Activity calls are given as the source filed them. The calls are words filed in the database; no cut-off is given here.

Take `C=C1OC(=O)C=C1Cc1ccc(NC(=O)Cc2cccc(C(F)(F)F)c2)cc1`: the inhibition entry in assay [1] is “inactive”. The 50% inhibitory concentration (IC50) stood at 6.15 µM with MCF7, 8.63 µM in the assay with HeLa and 6.69 µM with A549. The inhibition in assay [2] was found to be 41.9%.

For `O=C(/C=C/c1ccc(F)cc1)Nc1ccc(CC2=CC(=O)OC2)cc1`, the values for the IC50 in the assay with MCF7, with HeLa and in the assay with A549 were 47.9 µM, greater than 50 µM and 41.8 µM, respectively. Besides, the inhibition in assay [2] is 12.1%.

On to `C=C1OC(=O)C=C1Cc1ccc(NC(=O)/C=C/c2ccccc2F)cc1`, for which the inhibition entry in assay [1] was “inactive”. In addition, the half-maximal inhibitory concentration (IC50) with MCF7 amounted to 13.8 µM; in the assay on HeLa, 6.93 µM; in the assay with A549, 7.41 µM. For the same compound, the inhibition in assay [2] is 44.6%.

Regarding `O=C(/C=C/c1ccccc1F)Nc1ccc(CC2=CC(=O)OC2)cc1`, the figures for the IC50 in the assay with MCF7, in the assay on HeLa and in the assay on A549 were greater than 50 µM, 45.8 µM and 40 µM, respectively. The inhibition in assay [2] was 11.7%.

Turning to `C=C1OC(=O)C=C1Cc1ccc(NC(=O)Cc2ccc(Cl)cc2)cc1`, the inhibition entry in assay [1] is “inactive”. Besides, the values for the concentration for half-maximal inhibition (IC50) in the assay on MCF7, in the assay with HeLa and in the assay on A549 were 37.4 µM, 35.5 µM and 37.6 µM, respectively. Also, the inhibition in assay [2] came to 30.3%.

Turning to `C=C1OC(=O)C=C1Cc1ccc(NC(=O)/C=C/c2ccccc2)cc1`, the inhibition entry in assay [1] is “inactive”. In addition, the half-maximal inhibitory concentration (IC50) in the assay with MCF7 came to 9.49 µM; in the assay on HeLa, 7.34 µM; in the assay with A549, 14.8 µM. For the same compound, the inhibition in assay [2] was 48.6%.

Take `C=C1OC(=O)C=C1Cc1ccc(NC(=O)Cc2cccc(Cl)c2)cc1`: the inhibition result in assay [1] is “inactive”. Moreover, the figures for the IC50 with MCF7, in the assay on HeLa and in the assay on A549 were 42.9 µM, 45.8 µM and 41 µM, respectively. The inhibition in assay [2] is 22.5%.

Consider `C=C1OC(=O)C=C1Cc1ccc(NC(=O)Cc2ccccc2Cl)cc1`, for which, in assay [1], the inhibition entry was “inactive”. Further, the half-maximal inhibitory concentration (IC50) worked out at 40.9 µM with MCF7, 42.6 µM in the assay with HeLa and 48.8 µM in the assay on A549. Besides, in assay [2], the inhibition amounted to 21.3%.

`O=C(/C=C/c1cccc(F)c1)Nc1ccc(CC2=CC(=O)OC2)cc1`: the IC50 in the assay on MCF7 was 39 µM; in the assay with HeLa it was 49 µM; with A549, greater than 50 µM. The inhibition in assay [2] was determined as 13.1%.

Take `C=C1OC(=O)C=C1Cc1ccc(NC(=O)Cc2ccc(C(F)(F)F)cc2)cc1`: the inhibition result in assay [1] was “inactive”. For the same compound, the IC50 amounted to 39.8 µM in the assay on MCF7, 39.7 µM with HeLa and 42.9 µM with A549. Also, the inhibition in assay [2] is 34.9%.

`C=C1OC(=O)C=C1Cc1ccc(NC(=O)Cc2ccccc2)cc1`: in assay [1], the inhibition entry is “inactive”. Also, the IC50 with MCF7 is greater than 50 µM; in the assay on HeLa, greater than 50 µM; with A549 it was 39 µM. Also, the inhibition in assay [2] came out at 28.5%.

Regarding `C=C1OC(=O)C=C1Cc1ccc(NC(=O)/C=C/c2cccc(F)c2)cc1`, the inhibition entry in assay [1] is “inactive”. For the same compound, the concentration for half-maximal inhibition (IC50) in the assay with MCF7 was 39 µM; in the assay on HeLa, 30.2 µM; in the assay on A549, 35.2 µM. In addition, the inhibition in assay [2] amounted to 34.5%.

In the case of `Cc1ccc(CC(=O)Nc2ccc(CC3=CC(=O)OC3)cc2)cc1`, the figures for the concentration for half-maximal inhibition (IC50) in the assay on MCF7, in the assay with HeLa and in the assay on A549 were 49.2 µM, greater than 50 µM and 41.4 µM, respectively. In addition, the inhibition in assay [2] is 19.4%.

For the compound `C=C1OC(=O)C=C1Cc1ccc(NC(=O)Cc2ccccc2F)cc1`, the inhibition result in assay [1] was “inactive”. Moreover, the IC50 in the assay with MCF7 was 48.3 µM; in the assay on HeLa it was 40.5 µM; in the assay with A549, 32 µM. The inhibition in assay [2] is 32.8%.

Turning to `C=C1OC(=O)C=C1Cc1ccc(NC(=O)c2ccccc2)cc1`, in assay [1], the inhibition result was “inactive”. The concentration for half-maximal inhibition (IC50) in the assay on MCF7 was greater than 50 µM; with HeLa, 48.3 µM; in the assay on A549, 49.8 µM. The inhibition in assay [2] turned out to be 28.7%.

In the case of `C=C1OC(=O)C=C1Cc1ccc(NC(=O)Cc2ccccc2C(F)(F)F)cc1`, in assay [1], the inhibition result is “inactive”. In addition, the concentration for half-maximal inhibition (IC50) with MCF7 was 48.7 µM; in the assay with HeLa, 37.5 µM; in the assay on A549 it was 37.5 µM. Further, the inhibition in assay [2] turned out to be 32.3%.

For `O=C(Cc1cccc(C(F)(F)F)c1)Nc1ccc(CC2=CC(=O)OC2)cc1`, the values for the IC50 with MCF7, in the assay with HeLa and with A549 were 40.1 µM, 44 µM and greater than 50 µM, respectively. Further, in assay [2], the inhibition worked out at 12.3%.

Turning to `O=C(Cc1ccccc1C(F)(F)F)Nc1ccc(CC2=CC(=O)OC2)cc1`, the concentration for half-maximal inhibition (IC50) with MCF7 was 43.8 µM; in the assay with HeLa, 44.6 µM; in the assay on A549 it was 48.9 µM. The inhibition in assay [2] is 20.3%.

With `CC[n+]1c(-c2ccccc2)c2cc(N)ccc2c2ccc(N)cc21`, the inhibition entry in assay [3] is “Active”.

Turning to `C=C1OC(=O)C=C1Cc1ccc(NC(=O)Cc2ccc(C)cc2)cc1`, the inhibition result in assay [1] is “inactive”. Further, the values for the IC50 in the assay with MCF7, in the assay on HeLa and in the assay with A549 were 3.94 µM, 7.12 µM and 7.79 µM, respectively. Also, in assay [2], the inhibition stood at 47.9%.

Regarding `CC[C@@]1(O)C(=O)OCc2c1cc1n(c2=O)Cc2cc3ccccc3nc2-1` [CAMPTOTHECIN], the results for the IC50 with MCF7, in the assay with HeLa and in the assay on A549 were 71.3 µM, 60 µM and 0.24 µM, respectively.

As to `O=C(Cc1ccc(C(F)(F)F)cc1)Nc1ccc(CC2=CC(=O)OC2)cc1`, the IC50 in the assay with MCF7 was determined as 46.4 µM; with HeLa, 48.8 µM; with A549, 45.8 µM. Further, the inhibition in assay [2] was 11%.

`C=C1OC(=O)C=C1Cc1ccc(NC(=O)/C=C/c2ccc(F)cc2)cc1`: the inhibition result in assay [1] was “inactive”. For the same compound, the IC50 in the assay with MCF7 came to 4.43 µM; with HeLa, 2.77 µM; in the assay with A549 it was 3.46 µM. In addition, the inhibition result in assay [4] was “Dose-dependent effect”; in assay [2] it was 94%. The Activity entry in assay [5] was “Dose-dependent effect”.

As to `C=C1OC(=O)C=C1Cc1ccc(NC(=O)Cc2ccc(F)cc2)cc1`, the inhibition entry in assay [1] was “inactive”. The values for the 50% inhibitory concentration (IC50) with MCF7, with HeLa and with A549 were 16 µM, 16.2 µM and 22.8 µM, respectively. Also, in assay [2], the inhibition amounted to 43.3%.
